Active and inactive are the calls of the source. No cut-off for these calls is given here.
Experiments:
dengue virus type 2 [1] = test: Antiviral activity against DENV-2 NGC-N infected in Stat1-/- mouse assessed as improvement in mouse survival by measuring median survival time at 2 mg/kg, po dosed 8 hrs after infection and ending at day 6 after infection (8 hrs delay) (reference value: 10 days); format: functional
dengue virus type 2 [2] = test: Antiviral activity against fluorescently labeled Dengue virus 2 infected in human BE(2)-C cells at 3.125 uM by confocal microscopy; format: functional, organism-based
Method in brief: (§1)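 DENV-2 or ZIKV was concentrated and labeled with atto-647N dye. BE(2)C cells were pretreated with solvent or 3.125 µM, then incubated at 37 °C with labeled DENV-2 for 30 min or ZIKV for 60 min. Cells were fixed in 4% paraformaldehyde, membranes stained with WGA-488, and intracellular virus signal imaged by confocal microscopy.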

dengue virus type 2 [3] = test: Antiviral activity against Dengue virus 2 infected in human BE(2)-C cells assessed as reduction in viral entry at 3.125 to 6.25 uM incubated for 90 mins by plaque-forming assay; format: functional, organism-based
Method in brief: (§2)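 Virus entry: BE(2)C cells were incubated with DENV-2 or ZIKV for 90 min at 4 °C and washed cold. Cells were then treated with 3.125 or 6.25 μM compound at 37 °C for 1 h. Non-internalized virus was inactivated with 0.1 M glycine, pH 3, for 5 min. Cells were lysed by needle passage, and internalized virus was titrated by plaque assay. Mean ± SD, n = 3.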

Zika virus [4] = test: Antiviral activity against fluorescently labeled Zika virus infected in human BE(2)-C cells at 3.125 uM by confocal microscopy; format: functional, organism-based; method in brief: as §1
dengue virus type 2 [5] = test: Antiviral activity against Dengue virus 2 infected in human BE(2)-C cells transfected with shLacZ assessed as NS3 protein expression at 6.25 uM incubated for 48 hrs by Western blot analysis (reference value: 100%); format: functional
dengue virus type 2 [6] = test: Antiviral activity against Dengue virus 2 infected in human BE(2)-C cells assessed as NS3 protein expression at 12.5 uM incubated for 48 hrs by Western blot analysis (reference value: 100%); format: functional
Method in brief: (§3)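 BE(2)C neuroblastoma cells in RPMI 1640 with 10% FBS were infected with DENV-2 PL046 at MOI 0.1 for 48 h, without or with compound at increasing concentrations. NS3 was immunoblotted with actin as loading control. The NS3:actin densitometry ratio was expressed as % of the DMSO control. Mean ± SD of 3 independent experiments.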

Zika virus [7] = test: Antiviral activity against Zika virus infected in Stat1-/- mouse assessed as time delay in virus-induced mouse mortality at 8 mg/kg/day, po dosed immediately following viral infection followed by daily dosing for 6 days (reference value: 13 days); format: functional
Zika virus [8] = test: Antiviral activity against Zika virus infected in Stat1-/- mouse assessed as improvement in overall mouse survival at 4 to 8 mg/kg, po dosed 8 hrs after infection and ending at day 6 after infection (8 hrs delay) relative to control; format: functional, organism-based
Method in brief: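 Stat1-/- mice, 6 weeks old, infected sc in the footpad with 5x10⁴ PFU of ZIKV PRVABC59. Oral dosing at 4 or 8 mg/kg/day, or PBS, started 8 h post-infection and ran daily up to day 6; n = 5. Survival was monitored for 12 d, with T50 by log-rank test.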

dengue virus type 2 [9] = test: Antiviral activity against Dengue virus 2 infected in human BE(2)-C cells transfected with shLacZ assessed as NS3 protein expression at 3.125 uM incubated for 48 hrs by Western blot analysis (reference value: 100%); format: functional
dengue virus type 2 [10] = test: Antiviral activity against Dengue virus 2 infected in human BE(2)-C cells assessed as reduction in viral entry at 3.125 to 6.25 uM incubated for 90 mins by plaque-forming assay relative to control; format: functional; parameters: scale not given: the % may be the effect or the level left; method in brief: as §2
Zika virus [11] = test: Antiviral activity against Zika virus infected in human BE(2)-C cells transfected with shLacZ assessed as NS3 protein expression at 3.125 uM incubated for 48 hrs by Western blot analysis (reference value: 100%); format: functional
dengue virus type 2 [12] = test: Antiviral activity against Dengue virus 2 infected in human BE(2)-C cells assessed as reduction in NS3 protein expression at 3.125 to 6.25 uM treated during 3 to 24 hrs post infection by Western blot analysis; format: functional, organism-based
Method in brief: (§4)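 Time-of-addition design: BE(2)C cells were infected with DENV-2 or ZIKV at MOI 1. Compound at 3.125 or 6.25 μM was present either during adsorption (0–3 hpi) or afterward (3–24 hpi). Viral protein was immunoblotted against actin, with the ratio as % of the solvent control.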

Zika virus [13] = test: Antiviral activity against Zika virus infected in human BE(2)-C cells assessed as suppression of viral-induced CaMKIIalpha activation at 3.125 uM incubated for 4 hrs by confocal microscopy; format: functional, organism-based
Zika virus [14] = test: Antiviral activity against Zika virus infected in human BE(2)-C cells transfected with shCaMKIIalpha assessed as NS3 protein expression at 3.125 uM incubated for 48 hrs by Western blot analysis (reference value: 100%); format: functional
dengue virus type 2 [15] = test: Antiviral activity against eGFP-fused Dengue virus 2 infected in human BE(2)-C cells assessed as viral infection level by measuring intensity of eGFP emission from infected cells at 1.56 uM incubated for 24 hrs relative to control; format: functional
Method in brief: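 BE(2)C cells, in RPMI 1640 with 10% FBS, were infected with DENV-2-eGFP reporter virus (MOI 1) for 24 h with or without compound, using DMSO as solvent control. Cells were fixed in 4% paraformaldehyde and stained with Hoechst, then imaged by high-content analysis. eGFP intensity per cell number is given as % of solvent control. Values are means of 3 experiments.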

dengue virus type 2 [16] = test: Antiviral activity against Dengue virus 2 infected in human BE(2)-C cells assessed as reduction in NS3 protein expression at 3.125 to 6.25 uM treated during 0 to 3 hrs post infection by Western blot analysis; format: functional, organism-based; method in brief: as §4
Zika virus [17] = test: Antiviral activity against Zika virus infected in Stat1-/- mouse assessed as reduction in viral load at 4 to 8mg/kg/day, po dosed immediately following viral infection followed by daily dosing for 3 days; format: functional, organism-based
Method in brief: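 Stat1-/- mice infected with DENV-2 NGC-N (1x10⁵ PFU iv) or ZIKV PRVABC59 (5x10⁴ PFU sc, footpad), with oral dosing or PBS starting immediately. Serum was taken from the submandibular vein on day 3 post-infection. Viremia was measured by plaque assay and reported as individual values and mean; n = 5.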

dengue virus type 2 [18] = test: Antiviral activity against Dengue virus 2 infected in human BE(2)-C cells assessed as NS3 protein expression at 3.125 uM incubated for 48 hrs by Western blot analysis (reference value: 100%); format: functional; method in brief: as §3
BE(2)-C = test: Cytotoxicity against human BE(2)-C cells assessed as reduction in cell viability up to 12.5 uM incubated overnight by trypan blue assay relative to control; format: cell-based
Method in brief: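 Viable BE(2)C cell number after overnight exposure to compound up to 12.5 μM, counted by trypan blue exclusion; expressed as percent of solvent control, mean ± SD of 3 independent experiments.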

dengue virus type 2 [19] = test: Antiviral activity against DENV-2 NGC-N infected in Stat1-/- mouse assessed as improvement in overall mouse survival at 4 mg/kg, po dosed 8 hrs after infection and ending at day 6 after infection (8 hrs delay) relative to control; format: functional
dengue virus type 2 [20] = test: Antiviral activity against Dengue virus 2 infected in human BE(2)-C cells assessed as NS3 protein expression at 6.25 uM incubated for 48 hrs by Western blot analysis (reference value: 100%); format: functional; method in brief: as §3

COc1ccc(S(=O)(=O)N(CCCC(=O)C2CCCCCC2)c2ccccc2)cc1
MST (dengue virus type 2 [1]): 14 days
Activity (dengue virus type 2 [2]): Active
Activity (dengue virus type 2 [3]): Dose-dependent effect
Activity (Zika virus [4]): Active
Activity (dengue virus type 2 [5]): 34.6%
Activity (dengue virus type 2 [6]): 5.1%
Time (Zika virus [7]): 18 days
Activity (Zika virus [8]): inactive
Activity (dengue virus type 2 [9]): 62.2%
Activity (dengue virus type 2 [10]): <=70%
Activity (Zika virus [11]): 102%
Activity (dengue virus type 2 [12]): inactive
Activity (Zika virus [13]): Active
Activity (Zika virus [14]): 101%
Activity (dengue virus type 2 [15]): 31.8%
Activity (dengue virus type 2 [16]): Dose-dependent effect
Activity (Zika virus [17]): Active
Activity (dengue virus type 2 [18]): 54.5%
Activity (BE(2)-C): Non-Toxic
Activity (dengue virus type 2 [19]): 40%
Activity (dengue virus type 2 [20]): 23.1%

Source: ChEMBL document CHEMBL4376891, “Benzenesulfonamide Derivatives as Calcium/Calmodulin-Dependent Protein Kinase Inhibitors and Antiviral Agents against Dengue and Zika Virus Infections” (J Med Chem, 2020)
